Source: ChEMBL document CHEMBL2021776, “Highly potent and selective fluorescent antagonists of the human adenosine A₃ receptor based on the 1,2,4-triazolo[4,3-a]quinoxalin-1-one scaffold” (J Med Chem, 2012)
Values belong to the molecule of their own block, whether it stands above or below them. Activity calls are given as the source filed them. The rule behind the calls is not given here.

How the values were obtained:
Adenosine receptor A3 = target: T1, Adenosine receptor A3 (Homo sapiens, UniProt P0DMS8); assay: Antagonist activity at human adenosine A3 receptor expressed in forskolin-stimulated CHO cells assessed as inhibition of NECA-induced CRE-SPAP gene transcription by measuring intracellular cAMP level after 5 hrs; assay type: functional, cell-based
T1 sequence (P0DMS8 whole entry): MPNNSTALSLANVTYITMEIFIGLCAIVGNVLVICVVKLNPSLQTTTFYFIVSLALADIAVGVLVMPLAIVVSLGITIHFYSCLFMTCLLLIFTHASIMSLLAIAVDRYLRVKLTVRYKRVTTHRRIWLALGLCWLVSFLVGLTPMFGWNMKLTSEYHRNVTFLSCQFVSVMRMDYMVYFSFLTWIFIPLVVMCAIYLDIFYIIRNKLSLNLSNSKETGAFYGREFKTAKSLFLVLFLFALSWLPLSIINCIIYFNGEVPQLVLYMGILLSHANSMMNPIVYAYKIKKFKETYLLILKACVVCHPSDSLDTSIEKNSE
Method in brief: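 Clonal CHO cells co-expressing CRE-SPAP reporter and human A3 receptor, serum-starved 18 h. Three antagonist concentrations for 30 min at 37 °C, then NECA curves for 30 min, then 1 μM forskolin for 5 h. After 1 h in fresh medium and 65 °C heat step, SPAP activity read as 4-nitrophenyl phosphate hydrolysis (405 nm). Curves globally fitted to an interaction model.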

Adenosine receptor A2b = target: T2, Adenosine receptor A2b (Homo sapiens, UniProt P29275); assay: Antagonist activity at adenosine A2B receptor in HEK293 cells expressing glosensor cAMP biosensor assessed as inhibition of NECA-induced increase of intracellular cAMP level after 5 hrs; assay type: functional, cell-based
T2 sequence (P29275 whole entry): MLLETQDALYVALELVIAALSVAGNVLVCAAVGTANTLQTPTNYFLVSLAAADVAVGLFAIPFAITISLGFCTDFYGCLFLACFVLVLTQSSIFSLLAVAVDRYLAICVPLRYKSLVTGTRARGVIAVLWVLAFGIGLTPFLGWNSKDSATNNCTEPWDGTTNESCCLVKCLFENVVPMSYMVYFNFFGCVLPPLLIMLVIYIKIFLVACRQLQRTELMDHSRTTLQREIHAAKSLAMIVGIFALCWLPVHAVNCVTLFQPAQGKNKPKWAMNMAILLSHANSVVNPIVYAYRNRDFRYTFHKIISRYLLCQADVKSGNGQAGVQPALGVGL
Method in brief: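 HEK293 cells stably expressing Glosensor cAMP biosensor, with endogenous human A2B receptor. Cells equilibrated 2 h at 37 °C in HBSS with 3% v/v Glosensor reagent. Antagonist added at 1.5 h, NECA at 2 h. Luminescence read every 2 min for 60 min; maximal read used. pKD estimated from rightward shift of NECA curve by 1 μM antagonist via dose ratio.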

[1] = target: T3, Adenosine receptor A1 (Homo sapiens) (UniProt P30542); assay: Binding affinity to human full length human adenosine A1 receptor expressed in CHO cells up to 100 nM after 10 mins by confocal microscopic analysis; assay type: cell-based
T3 sequence (whole entry): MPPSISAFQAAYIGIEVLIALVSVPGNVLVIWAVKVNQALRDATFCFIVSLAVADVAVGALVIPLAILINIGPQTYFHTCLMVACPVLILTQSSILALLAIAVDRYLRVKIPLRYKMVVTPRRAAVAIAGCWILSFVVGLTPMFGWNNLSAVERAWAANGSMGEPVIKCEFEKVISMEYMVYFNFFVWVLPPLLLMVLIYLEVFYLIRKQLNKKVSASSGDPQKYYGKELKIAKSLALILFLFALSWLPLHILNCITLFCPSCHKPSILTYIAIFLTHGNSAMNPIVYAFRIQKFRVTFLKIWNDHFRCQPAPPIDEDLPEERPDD
Method in brief: (§1)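 Live CHO cells stably expressing human A1 receptor were washed in HBS. They were preincubated 30 min at 37 °C with or without 100 nM DPCPX, then exposed to fluorescent ligand (25 nM, or up to 100 nM) for 10 min. Single equatorial confocal images were taken using identical laser power, gain and offset.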

Homo sapiens = species on record: Homo sapiens; assay: Selectivity ratio of human A1 receptor to human A3 receptor
[2] = target: T4, Adenosine receptor A3 (Homo sapiens) (UniProt P0DMS8); assay: Binding affinity to human adenosine A3 receptor expressed in CHO cells assessed as intracellular fluorescence level after 10 mins by confocal microscopic analysis; assay type: cell-based
T4 sequence (whole entry): T1 sequence (P0DMS8 whole entry)
Method in brief: (§2)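 Live CHO cells stably expressing human A3 receptor were washed in HBS. They were preincubated 30 min at 37 °C with or without 100 nM MRS1220, then exposed to 25 nM fluorescent ligand for 10 min. Single equatorial confocal images were taken in the continued presence of ligand, using identical laser and detector settings. Images are representative of 3−5 experiments.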

[3] = target: T4, Adenosine receptor A3 (Homo sapiens); assay: Binding affinity to human adenosine A3 receptor expressed in CHO cells assessed as intracellular fluorescence level after 10 mins by confocal microscopic analysis in presence of MRS1220 treated 30 mins before compound challenge; assay type: cell-based; method in brief: as §2
Adenosine receptor A1 = target: T5, Adenosine receptor A1 (Homo sapiens, UniProt P30542); assay: Antagonist activity at human adenosine A1 receptor expressed in CHO cells assessed as inhibition of NECA-induced increase of intracellular calcium level after 5 hrs
T5 sequence (P30542 whole entry): T3 sequence (whole entry)

[4] = target: T3, Adenosine receptor A1 (Homo sapiens); assay: Binding affinity to human full length human adenosine A1 receptor expressed in CHO cells at 25 nM after 10 mins by confocal microscopic analysis; assay type: cell-based; method in brief: as §1
[5] = target: T3, Adenosine receptor A1 (Homo sapiens); assay: Binding affinity to human full length human adenosine A1 receptor expressed in CHO cells after 10 mins by confocal microscopic analysis in presence of DPCPX treated 30 mins before compound challenge; assay type: cell-based; method in brief: as §1

SMILES: CCN1/C(=C/C=C/C=C/C2=[N+](CCCCCC(=O)NCCOCCOCCNC(=O)CCC(=O)Nc3nc4ccccc4n4c(=O)n(-c5ccc(OC)cc5)nc34)c3cc(S(=O)(=O)[O-])ccc3C2(C)C)C(C)(C)c2cc(S(=O)(=O)O)ccc21
Kd (Adenosine receptor A3): 148 nM

SMILES: COc1ccc(-n2nc3c(NC(=O)CCC(=O)NCCCCCCCCN)nc4ccccc4n3c2=O)cc1
Kd (Adenosine receptor A3): 0.331 nM

SMILES: COc1ccc(-n2nc3c(NC(=O)CCC(=O)NCCOCCOCCNC(=O)CCCCCNC(=O)COc4ccc(/C=C/C5=[N+]6C(=Cc7ccc(-c8cccs8)n7[B-]6(F)F)C=C5)cc4)nc4ccccc4n3c2=O)cc1
Kd (Adenosine receptor A3): 0.437 nM | Kd (Adenosine receptor A2b): < 1000 nM | Activity [1]: inactive | Selectivity ratio (Homo sapiens): 650 | Activity [2]: Active | Activity [3]: inactive | Kd (Adenosine receptor A1): 275 nM

SMILES: COc1ccc(-n2nc3c(NC(=O)CN)nc4ccccc4n3c2=O)cc1
Kd (Adenosine receptor A3): 1.45 nM

SMILES: COc1ccc(-n2nc3c(NC(=O)CCC(=O)NCCOCCOCCNC(=O)CCCCCNC(=O)COc4ccc(C5=[N+]6C(=Cc7ccc(-c8cccs8)n7[B-]6(F)F)C=C5)cc4)nc4ccccc4n3c2=O)cc1
Kd (Adenosine receptor A3): 3.39 nM | Kd (Adenosine receptor A2b): < 1000 nM | Activity [4]: Active | Selectivity ratio (Homo sapiens): 50 | Activity [2]: Active | Activity [3]: Active | Activity [5]: inactive | Kd (Adenosine receptor A1): 166 nM

Continued, values first:

Kd (Adenosine receptor A3): 16.6 nM
SMILES: COc1ccc(-n2nc3c(NC(=O)CCC(=O)NCCCCCCCCNC(=O)CCCCCNC(=O)COc4ccc(/C=C/C5=[N+]6C(=Cc7ccc(-c8cccs8)n7[B-]6(F)F)C=C5)cc4)nc4ccccc4n3c2=O)cc1

Kd (Adenosine receptor A3): 20.9 nM
SMILES: COc1ccc(-n2nc3c(NC(=O)CCC(=O)NCCOCCOCCN)nc4ccccc4n3c2=O)cc1

Kd (Adenosine receptor A3): 38 nM
SMILES: COc1ccc(-n2nc3c(NC(=O)c4ccc(N)cc4)nc4ccccc4n3c2=O)cc1

Kd (Adenosine receptor A3): 5.62 nM
SMILES: COc1ccc(-n2nc3c(NC(=O)CCC(=O)NCCOCCOCCNC(=O)CCOCCOCCOCCOCCOCCOCCOCCOCCOCCOCCOCCOCCNC(=O)c4ccc(-c5c6ccc(=[N+](C)C)cc-6oc6cc(N(C)C)ccc56)c(C(=O)[O-])c4)nc4ccccc4n3c2=O)cc1
